In ChEMBL document CHEMBL2406909, “Hydrolysis reactions of the taccalonolides reveal structure-activity relationships” (J Nat Prod, 2013):
Activity calls are given as the source filed them. The calls are words filed in the database; no cut-off is given here.

Experiments:
HeLa [1] = assay: Stabilization of microtubule in human HeLa cells assessed as increase in cellular density of interphase microtubules at 50 uM after 18 hrs by immunofluoroescence analysis; assay type: cell-based
Method in brief: (§1)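 HeLa cells in Basal Medium Eagle with 10% FBS and gentamicin, treated with vehicle or taccalonolide for 18 h. Interphase microtubules visualized by indirect immunofluorescence with a β-tubulin antibody and imaged by fluorescence microscopy. Microtubule density and bundling judged from representative images against vehicle-treated cells.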

HeLa [2] = assay: Antiproliferative activity against human HeLa cells after 48 hrs by SRB assay; assay type: functional, cell-based
HeLa [3] = assay: Antiproliferative activity against human HeLa cells; assay type: functional, cell-based
Method in brief: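 HeLa cells (ATCC) grown in Basal Medium Eagle with 10% FBS and 50 μg/mL gentamicin and exposed to compound for 48 h. Cells then TCA-fixed and stained with sulforhodamine B, with density read as absorbance at 560 nm. IC50 (50% inhibition of proliferation) taken ± SD from three independent experiments, each run in triplicate.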

HeLa [4] = assay: Stabilization of microtubule in human HeLa cells assessed as increase in cellular density of interphase microtubules at 10 uM after 18 hrs by immunofluoroescence analysis; assay type: cell-based; method in brief: as §1

| IC50 (HeLa [2]) [µM] | SMILES | Activity (HeLa [1]) | IC50 (HeLa [3]) [µM] | Activity (HeLa [4]) |
| --- | --- | --- | --- | --- |
| > 50 | CC(=O)O[C@H]1C[C@H]2[C@H]([C@@H]3[C@H]4OC(=O)[C@@](C)(O)[C@@]5(C)C(=O)C[C@@H](C)[C@@H]([C@@H]45)[C@]31C)[C@@H](O)C(=O)[C@H]1C[C@@H]3O[C@@H]3[C@H](OC(C)=O)[C@@]12C | inactive |  |  |
| 49.2 | CC(=O)O[C@H]1[C@H]2[C@@H](C(=O)[C@H](O)[C@H]3C[C@@H]4O[C@@H]4[C@H](OC(C)=O)[C@]23C)[C@@H]2[C@@H](O)[C@@H]3[C@H]([C@H](C)C=C4OC(=O)[C@@](C)(O)[C@@]43C)[C@@]2(C)[C@H]1OC(C)=O |  |  |  |
| > 50 | CC(=O)O[C@H]1[C@H]2[C@H]([C@@H]3[C@H]4OC(=O)[C@@](C)(O)[C@@]5(C)C(=O)C[C@@H](C)[C@@H]([C@@H]45)[C@@]3(C)[C@H]1OC(C)=O)[C@@H](O)C(=O)[C@H]1C[C@@H]3O[C@@H]3[C@H](OC(C)=O)[C@]21C | inactive |  |  |
| 39.5 | CC(=O)O[C@@H]1[C@H]2[C@@H]3[C@@H](O)C(=O)[C@H]4C[C@@H]5O[C@@H]5[C@H](OC(C)=O)[C@]4(C)[C@H]3C[C@H](OC(C)=O)[C@]2(C)[C@@H]2[C@@H]1[C@]1(C)C(=C[C@H]2C)OC(=O)[C@@]1(C)O [TACCALONOLIDE E] |  |  |  |
| 34.4 | CC(=O)O[C@H]1C[C@H]2[C@H]([C@@H]3[C@@H](O)[C@@H]4[C@H]([C@H](C)C=C5OC(=O)[C@@](C)(O)[C@@]54C)[C@]31C)[C@@H](O)C(=O)[C@@]1(O)C[C@@H]3O[C@@H]3[C@H](OC(C)=O)[C@]21C | Active |  |  |
| 1.5 | CC(=O)O[C@H]1C[C@H]2[C@H]([C@@H]3[C@@H](O)[C@@H]4[C@H]([C@H](C)C=C5OC(=O)[C@@](C)(O)[C@@]54C)[C@]31C)[C@@H](O)C(=O)[C@H]1C[C@@H]3O[C@@H]3[C@H](O)[C@@]12C |  |  | Active |
| 8.5 | CC(=O)O[C@H]1C[C@H]2[C@H]([C@@H]3[C@@H](O)[C@@H]4[C@H]([C@H](C)C=C5OC(=O)[C@@](C)(O)[C@@]54C)[C@]31C)[C@@H](O)C(=O)[C@H]1C[C@@H]3O[C@@H]3[C@H](OC(C)=O)[C@@]12C [TACCALONOLIDE N] |  |  |  |

Continued, compound first:

| SMILES | IC50 (HeLa [2]) [µM] | Activity (HeLa [1]) | IC50 (HeLa [3]) [µM] | Activity (HeLa [4]) |
| --- | --- | --- | --- | --- |
| CC(=O)O[C@@H]1[C@H]2[C@H]3[C@H]([C@H](OC(C)=O)[C@H](OC(C)=O)[C@]2(C)[C@H]2[C@H](C)[C@@H]4O[C@@]45OC(=O)[C@@](C)(O)[C@]5(C)[C@H]12)[C@]1(C)[C@H](C[C@@H]2O[C@@H]2[C@@H]1OC(C)=O)C(=O)[C@@H]3O |  |  | 0.023 |  |
| CC(=O)O[C@H]1C[C@H]2[C@H]([C@@H]3[C@@H](O)[C@@H]4[C@H]([C@H](C)C=C5OC(=O)[C@@](C)(O)[C@@]54C)[C@]31C)[C@@H](O)C(=O)[C@@]1(O)C[C@@H]3O[C@@H]3[C@H](OC(=O)CC(C)C)[C@]21C | 2 | Active |  |  |
| CC(=O)O[C@H]1[C@H]2[C@H]([C@@H]3[C@@H](O)[C@@H]4[C@H]([C@H](C)C=C5OC(=O)[C@@](C)(O)[C@@]54C)[C@@]3(C)[C@H]1OC(C)=O)[C@@H](O)C(=O)[C@H]1C[C@@H]3O[C@@H]3[C@H](OC(C)=O)[C@]21C [TACCALONOLIDE B] | 3.12 |  |  |  |
| CC(=O)O[C@H]1[C@H]2[C@H]([C@@H]3[C@@H](O)[C@@H]4[C@H]([C@H](C)[C@@H]5O[C@@]56OC(=O)[C@@](C)(O)[C@]46C)[C@@]3(C)[C@H]1OC(C)=O)[C@@H](O)C(=O)[C@H]1C[C@@H]3O[C@@H]3[C@H](OC(C)=O)[C@]21C |  |  | 0.0042 |  |
| CC(=O)O[C@@H]1[C@H]2[C@H]3[C@H]([C@H](OC(C)=O)[C@H](OC(C)=O)[C@]2(C)[C@@H]2[C@@H]1[C@]1(C)C(=C[C@H]2C)OC(=O)[C@@]1(C)O)[C@]1(C)[C@H](C[C@@H]2O[C@@H]2[C@@H]1OC(C)=O)C(=O)[C@@H]3O [TACCALONOLIDE A] | 5.32 |  |  |  |
